# Experimental data gathered from unrelated publications.
# Lines come from different studies, so protocols differ.
# Matrix: plasma
SMILES,host,route,dose,setting,Cmax
C[C@@H](Oc1ccc(S(C)(=O)=O)cc1C(=O)N1C[C@@H]2C[C@]2(c2cc(C(F)(F)F)on2)C1)C(F)(F)F,human,oral,25 mg,"fed, tablet",312 nM
C[C@@]1(c2cc(NC(=O)c3ccc(C#N)cn3)ccc2F)C=CSC(N)=N1,human,oral,1 mg,single dose,5.62 ng/mL
N#CN1C[C@H](n2nc(-c3ccc(Oc4ccc(Cl)cn4)cc3)c(C(N)=O)c2N)CCC12CC2,human,oral,600 mg,fasted,1060 ng/mL
CCCOc1ccc([C@H]2CNC(=O)N2c2ccc3[nH]cnc3c2)cc1,human,oral,200 mg,"single dose, fed, healthy volunteers",565 ng/mL
Cn1c(=O)oc2ccc(-c3ccc(C[C@@H](C#N)NC(=O)[C@@H]4CNCCCO4)cc3)cc21,male human,oral,35 mg,"single dose, healthy volunteers",668 nM
CCn1c(=O)c(-c2cc(NC(=O)Nc3ccccc3)c(F)cc2Br)cc2cnc(NC)cc21,human,oral,20 mg,"single dose, patients",109 ng/mL
Nc1cc(C(F)(F)F)c(-c2cc(N3CCOCC3)nc(N3CCOCC3)n2)cn1,human,oral,25 mg/day,patients,289 ng/mL
FC(F)(F)c1ccc(CNc2ccc(Cc3c[nH]c4ncc(Cl)cc34)cn2)cn1,human,oral,1600 mg,"multiple doses, patients",8770 ng/mL
Oc1cc(O)c2c(c1)O[C@@H](c1ccc(O)c(O)c1)[C@@H](O)C2,human,oral,10 mg,single dose,0.4 ng/mL
CO[C@H]1CC[C@H](N2C(=O)CNc3ncc(-c4ccc(C(C)(C)O)nc4)nc32)CC1,human,oral,7.5 mg,"multiple doses, patients",50.8 ng/mL
CC(C)n1cc(C#N)c2cc(-n3cc(C(=O)O)cn3)ccc21,human,oral,400 mg,"single dose, fasted, healthy volunteers",14700 ng/mL
O=C(Nc1c(Cl)cncc1Cl)c1ccc(OC(F)F)c(OCC2CC2)c1,human,oral,0.25 mg,"single dose, fasted",6.4 ng/mL
CCO[C@H]1CCN(Cc2c(OC)cc(C)c3[nH]ccc23)[C@H](c2ccc(C(=O)O)cc2)C1,human,oral,50 mg,"multiple doses, twice daily, patients",1800 ng/mL
COc1cc2c(cc1OC)CN(CCc1ccc(NC(=O)c3cc(OC)c(OC)cc3NC(=O)c3cnc4ccccc4c3)cc1)CC2,human,intravenous,1.5 mg/kg,patients,2300 nM
CCOc1cc([C@@H](CS(C)(=O)=O)N2C(=O)c3cccc(NC(C)=O)c3C2=O)ccc1OC,human,oral,30 mg,"single dose, healthy volunteers",278 ng/mL
O=C(/C=C/c1cccc(S(=O)(=O)Nc2ccccc2)c1)NO,human,intravenous,1900 mg/m²,patients,106000 ng/mL
CNC(=O)c1cc(Oc2ccc(NC(=O)Nc3cc(C(C)(C)C)nn3-c3ccc4ncccc4c3)c(F)c2)ccn1,human,oral,100 mg,"multiple doses, twice daily",114 ng/mL
Cc1ccc(C(=O)N(CCCN)[C@@H](c2oc3cc(Cl)ccc3c(=O)c2Cc2ccccc2)C(C)C)cc1,human,intravenous,4 mg/m²,"single dose, patients, infusion",489 ng/mL
CCc1nc2c(C)cc(N3CCN(CC(=O)N4CC(O)C4)CC3)cn2c1N(C)c1nc(-c2ccc(F)cc2)c(C#N)s1,human,oral,60 mg,"single dose, fed, healthy volunteers",600 ng/mL
CO[C@@H]1[C@H](OC(=O)N2CC(CCN3CCOCC3)C2)CC[C@]2(CO2)[C@H]1[C@@]1(C)O[C@@H]1CC=C(C)C,human,subcutaneous,3.6 mg,"single dose, healthy volunteers",16.1 ng/mL
COC(=O)N[C@@H](C)CNc1nccc(-c2cn(C(C)C)nc2-c2cc(Cl)cc(NS(C)(=O)=O)c2F)n1,human,oral,50 mg,single dose,482 ng/mL
COc1ccc([C@@H]2CN(C(=O)[C@@H](O)CO)C[C@@]2(C)[C@@H](C)O)cc1OC1CN(c2ccc(C)cn2)C1,human,oral,30 mg,"single dose, healthy volunteers",669 ng/mL
NS(=O)(=O)NCCNc1nonc1C(=NO)Nc1ccc(F)c(Br)c1,human,oral,500 mg,"multiple doses, twice daily, steady state, patients",4820 nM
CCCCC1=NC2(CCCC2)C(=O)N1Cc1ccc(-c2ccccc2S(=O)(=O)Nc2noc(C)c2C)c(COCC)c1,human,oral,200 mg,"single dose, fed, healthy volunteers",6280 ng/mL
CNCC[C@H](Oc1cccc2ccccc12)c1cccs1,female human,oral,60 mg,"multiple doses, once daily",54 ng/mL
O=C(O)C[C@H](O)C[C@H](O)/C=C/c1c(C2CC2)nc2ccccc2c1-c1ccc(F)cc1,human,oral,2 mg,"single dose, fasted, healthy volunteers, tablet",36.4 ng/mL
CC(C)(C(=O)N1CCOc2c(C#N)cncc2C1)C(F)F,human,oral,20 mg,"multiple doses, once daily",250 ng/mL
CC(C)(O)c1ccccc1-c1ccc2[nH]c(/C=C/c3ccc(C(F)(F)F)cc3)nc2c1,male human,oral,5 mg,"single dose, fasted, healthy volunteers",29.6 ng/mL
CS(=O)(=O)CCNCc1ccc(-c2ccc3ncnc(Nc4ccc(OCc5cccc(F)c5)c(Cl)c4)c3c2)o1,human,oral,750 mg,"multiple doses, twice daily, steady state, patients",2110 ng/mL
CC[C@H](C)C(=O)O[C@H]1C[C@H](O)C=C2C=C[C@H](C)[C@H](CC[C@@H](O)C[C@@H](O)CC(=O)O)[C@H]21,human,oral,20 mg,,11.4 ng/mL
COCCOc1cnc2ccn([C@H](C)c3nnc4c(F)cc(-c5cnn(C)c5)cn34)c(=O)c2c1,human,oral,200 mg,"multiple doses, once daily, patients",3760 ng/mL
CC(C)(Sc1ccncc1-c1ccc(C#N)c2ccccc12)C(=O)O,male human,oral,5 mg,"single dose, fed, healthy volunteers",45.7 ng/mL
COc1cc(C(=O)NC2CCN(C)CC2)c(F)cc1Nc1ncc(C(F)(F)F)c(Oc2cccc3c2C(=O)N(C)C3)n1,human,oral,50 mg,"multiple doses, once daily, steady state, patients",430 nM
Br.Cc1ccc(Sc2ccccc2N2CCNCC2)c(C)c1,human,oral,10 mg,"multiple doses, steady state, healthy volunteers",18 ng/mL
FC(F)(F)c1ccc(CNc2ccc(Cc3c[nH]c4ncc(Cl)cc34)cn2)cn1,human,oral,600 mg,"single dose, fasted, healthy volunteers",4220 ng/mL
Cn1cc(-c2ccc(S(=O)(=O)[C@@H]3C[C@@H](C(=O)NC4(C#N)CC4)N(C(=O)C4(C(F)(F)F)CC4)C3)c(C(F)(F)F)c2)cn1,human,oral,100 mg,"single dose, fed",946 ng/mL
C=C(F)C(=O)N1CCN(c2nc(OC[C@@H]3CCCN3C)nc3c2CCN(c2cccc4cccc(Cl)c24)C3)C[C@@H]1CC#N,human,oral,600 mg,"single dose, fasted",984 ng/mL
